According to ChEMBL document CHEMBL3997823, “New homoisoflavonoid analogues protect cells by regulating autophagy” (Bioorg Med Chem Lett, 2017):
Calls of active or inactive are those of the source. The rule behind the calls is not given here.

Assays:
H9c2 [1] = test: Cardioprotective activity against H2O2-induced injury in rat H9C2 cells assessed as increase in cell viability preincubated for 24 hrs followed by H2O2 addition measured after 24 hrs by MTT assay
H9c2 [2] = test: Cardioprotective activity against H2O2-induced injury in […] H9C2 cells assessed as increase in cell viability preincubated for 24 hrs followed by H2O2 addition measured after 24 hrs by MTT assay; type: functional, cell-based; conditions: Rattus norvegicus
Method in brief: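 H9c2 cardiomyocytes injured with H2O2; cell viability read-out, with diazoxide as positive control.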

SH-SY5Y [3] = test: Neuroprotective activity against MPP+-induced injury in human SH-SY5Y cells assessed as cell viability at 5 uM preincubated for 16 hrs followed by MPP+ addition measured after 8 hrs (reference value: 40.71 to 55.85%); type: functional; conditions: read-out: Activity
[4] = Cytotoxicity against human MCF7 cells assessed as inhibition of cell growth at 50 uM after 72 hrs by MTT assay relative to control; type: cell-based
[5] = Cytotoxicity against human SH-SY5Y cells assessed as inhibition of cell growth at 50 uM after 72 hrs by MTT assay relative to control; type: cell-based
SH-SY5Y [6] = test: Neuroprotective activity against MPP+-induced injury in human SH-SY5Y cells assessed as cell viability at 50 uM preincubated for 16 hrs followed by MPP+ addition measured after 8 hrs (reference value: 40.71 to 55.85%); type: functional; conditions: read-out: Activity
SH-SY5Y [7] = test: Induction of autophagy in human SH-SY5Y cells transfected with GFP-LC3 at 5 uM by MDC staining-based fluorescence microscopic method; type: functional, cell-based
SH-SY5Y [8] = test: Induction of autophagy in human SH-SY5Y cells at 12.5 to 50 uM after 24 by MDC staining-based flow cytometric method; type: functional, cell-based
Method in brief: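 SH-SY5Y cells were treated with compound for the indicated times, then stained with monodansylcadaverine. The MDC-positive cell ratio was measured by flow cytometry as the quantitative autophagy read-out.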

## COc1ccc(Cc2coc3cc(OC(C)=O)cc(O)c3c2=O)cc1
H9c2 [1]
  EC50: > 100 µM

## COc1cccc(Cc2coc3cc(O)cc(O)c3c2=O)c1
H9c2 [1]
  EC50: > 100 µM

## CCC(=O)Oc1cc(O)c2c(=O)c(Cc3ccc(OC)cc3)coc2c1
H9c2 [1]
  EC50: > 100 µM

## COc1cc(OC)c2c(=O)c(Cc3ccc(C(F)(F)F)cc3)coc2c1
H9c2 [1]
  EC50: > 100 µM

## COc1cc(OC)c(OC)cc1Cc1coc2cc(O)cc(O)c2c1=O
H9c2 [2]
  EC50: 15.7 µM
SH-SY5Y [3]
  viability at 5 µM: 62.1%
[4]
  inhibition at 72 h, 50 µM: 49.5%
[5]
  inhibition at 72 h, 50 µM: 15.3%
SH-SY5Y [6]
  viability at 50 µM: 48.4%

## COc1ccc(Cc2coc3cc(O)cc(O)c3c2=O)cc1
H9c2 [1]
  EC50: > 100 µM

## COc1cc(OC)c2c(=O)c(Cc3ccc(Cl)c(Cl)c3)coc2c1
SH-SY5Y [3]
  viability at 5 µM: 62.4%
SH-SY5Y [7]
  Activity: Active
SH-SY5Y [6]
  viability at 50 µM: 48.9%
H9c2 [1]
  EC50: 23.8 µM

## COc1ccc(Cc2coc3cc(OCCCl)cc(O)c3c2=O)cc1
H9c2 [1]
  EC50: > 100 µM

## COc1ccc(Cc2coc3cc(OC(=O)N(C)C)cc(O)c3c2=O)cc1
SH-SY5Y [3]
  viability at 5 µM: 42.5%
SH-SY5Y [6]
  viability at 50 µM: 35.5%
H9c2 [1]
  EC50: 19.9 µM

## COc1ccc(Cc2coc3cc(OCCCCCl)cc(O)c3c2=O)cc1
H9c2 [1]
  EC50: > 100 µM

## COc1ccc(Cc2coc3cc(OCC=C(C)C)cc(O)c3c2=O)cc1
H9c2 [1]
  EC50: > 100 µM

## COc1ccc(Cc2coc3cc(OC)cc(OC)c3c2=O)cc1
H9c2 [1]
  EC50: > 100 µM

## O=c1c(Cc2ccc(C(F)(F)F)cc2)coc2cc(O)cc(O)c12
H9c2 [1]
  EC50: 12.7 µM

## COc1ccccc1Cc1coc2cc(O)ccc2c1=O
SH-SY5Y [3]
  viability at 5 µM: 38.1%
SH-SY5Y [6]
  viability at 50 µM: 37.5%
H9c2 [1]
  EC50: 12.7 µM

## COc1ccc(Cc2coc3cc(O)cc(O)c3c2=O)cc1OC
SH-SY5Y [8]
  Activity: Active
SH-SY5Y [3]
  viability at 5 µM: 60.3%
SH-SY5Y [7]
  Activity: Active
SH-SY5Y [6]
  viability at 50 µM: 60.9%
H9c2 [1]
  EC50: 12.1 µM

## COc1cc(OC)c2c(=O)c(Cc3cccs3)coc2c1
SH-SY5Y [3]
  viability at 5 µM: 37.8%
SH-SY5Y [6]
  viability at 50 µM: 42.2%
H9c2 [1]
  EC50: 74.3 µM

## COc1ccccc1Cc1coc2cccc(O)c2c1=O
H9c2 [1]
  EC50: > 100 µM

## COc1ccc(Cc2coc3cccc(O)c3c2=O)cc1
H9c2 [1]
  EC50: > 100 µM

## COc1ccc(Cc2coc3cc(O)ccc3c2=O)cc1
H9c2 [1]
  EC50: 32.1 µM

## COc1ccccc1Cc1coc2cc(O)cc(O)c2c1=O
H9c2 [1]
  EC50: 24.4 µM
